Reference: ChEMBL document CHEMBL4017535 (J Med Chem, 2017)

Columns and labels:
[1] = molecular target: T1, Bromodomain-containing protein 4 (Homo sapiens, UniProt O60885); experiment: Inhibition of BRD4 in human H1299 cells assessed as decrease in HPV LCR-E2-EP400-mediated transcriptional repression after 24 hrs by Bright-Glo luciferase reporter gene assay; assay type: cell-based
Rattus norvegicus = species: Rattus norvegicus; experiment: Drug excretion in rat using radiolabelled compound; assay type: ADME; conditions: in vivo
[2] = Intrinsic clearance in rat liver microsomes at 10 uM preincubated for 5 mins followed by NADPH addition measured after 60 mins by HPLC-UV-MS analysis; assay type: ADME, microsome; conditions: read-out: CLH (converted)
[3] = Intrinsic clearance in mouse liver microsomes; assay type: ADME, microsome; conditions: read-out: CLH (converted)
[4] = molecular target: Translocator protein (Rattus norvegicus) (UniProt P16257); experiment: Displacement of [3H]PK-11195 from peripheral benzodiazepine receptor in rat heart at 10 uM
[5] = Oral bioavailability in dog; assay type: ADME, organism-based, Canis lupus familiaris; conditions: in vivo
[6] = Intrinsic clearance in human liver microsomes at 10 uM preincubated for 5 mins followed by NADPH addition measured after 60 mins by HPLC-UV-MS analysis; assay type: ADME, microsome; conditions: read-out: CLH
Mus musculus [7] = experiment: Unbound AUC in mouse at 10 mg/kg, po; assay type: ADME, organism-based; conditions: in vivo
Method in brief: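 Mouse PK: 3 mg/kg IV and 10 mg/kg PO. Clearance is expressed unbound, Cl_p,u in L/hr/kg. AUC is unbound, in µM*hr. FaFg is computed as F/(1-Clp/Qh), with mouse liver blood flow Qh 5.2 L/hr/kg. Unbound plasma fraction was measured separately.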

[8] = molecular target: Bromodomain and WD repeat-containing protein 1 (Homo sapiens, UniProt Q9NSI6); experiment: Binding affinity to human WDR9(2) (A1310 to E1430 residues) expressed in bacterial expression system by BROMOscan assay
[9] = molecular target: T1, Bromodomain-containing protein 4; experiment: Binding affinity to human N-terminal His6-tagged BRD4 BD1-BD2 (K57 to K550 residues) after 1 hr using alexa-647 conjugated probe by TR-FRET assay
[10] = molecular target: T1, Bromodomain-containing protein 4; experiment: Binding affinity to N-terminal His6-tagged human BRD4 BD1 to BD2 (K57 to K550 residues) by isothermal titration calorimetry
[11] = molecular target: Histone acetyltransferase p300 (Homo sapiens, UniProt Q09472); experiment: Binding affinity to human EP300 (A1040 to G1161 residues) expressed in bacterial expression system by BROMOscan assay
[12] = molecular target: Adenosine receptor A2a (Homo sapiens) (UniProt P29274); conditions: HEK293, 10 uM
Mus musculus [13] = experiment: Inhibition of LPS-induced IL-6 release in po dosed CD-1 mouse serum administered for 1 hr followed by LPS challenge measured after 2 hrs by immunoassay; assay type: functional, organism-based
Method in brief: (§1)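 Compound given orally to mice, followed by an LPS challenge. Plasma IL-6 and plasma compound concentration were both measured 2 hours after LPS. Inhibition was related to dose and to plasma concentration at the time of cytokine measurement. Values are mean ± SE, n=5 per group.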

MX1 = experiment: Antiproliferative activity against human MX1 cells after 72 hrs by Cell Titer Glo assay; assay type: functional, cell-based; conditions: MX1, 72 h
Mus musculus [14] = experiment: Inhibition of LPS-induced IL-6 release in po dosed CD-1 mouse serum assessed as plasma concentration required to show 50% inhibition administered for 1 hr followed by LPS challenge measured after 2 hrs by immunoassay; assay type: functional, organism-based; method in brief: as §1
Protein polybromo-1 = Protein polybromo-1 (Homo sapiens, UniProt Q86U86); experiment: Binding affinity to human PBRM1 bromodamian-5 (S645 to D766 residues) expressed in bacterial expression system by BROMOscan assay
[15] = molecular target: Transcription initiation factor TFIID subunit 1-like (Homo sapiens, UniProt Q8IZX4); experiment: Binding affinity to human TAF1L (2) (Q1523 to D1654 residues) expressed in bacterial expression system by BROMOscan assay
[16] = Plasma clearance in iv dosed human; assay type: ADME, organism-based
Translocator protein = Translocator protein (Homo sapiens, UniProt P30536); experiment: Antagonist activity at peripheral benzodiazepine receptor (unknown origin)
[17] = Intrinsic clearance in dog hepatocytes; assay type: ADME, cell-based, Canis lupus familiaris, Hepatocyte; conditions: read-out: CLH (converted)
[18] = Oral bioavailability in monkey; assay type: ADME, organism-based, Macaca mulatta; conditions: rhesus monkey, in vivo
[19] = Intrinsic clearance in human hepatocytes; assay type: ADME, cell-based, Hepatocyte; conditions: read-out: CLH (converted)
[20] = Fraction unbound in mouse plasma at 1 uM after 4 hrs by LC-MS/MS method; assay type: ADME, cell-free
Liver = experiment: Unbound intrinsic clearance in human liver microsomes at 10 uM preincubated for 5 mins followed by NADPH addition measured after 60 mins by HPLC-UV-MS analysis; assay type: ADME, microsome; conditions: 1 h
[21] = Half life in mouse at 10 mg/kg, po; assay type: ADME, organism-based; conditions: in vivo
[22] = molecular target: Transcription intermediary factor 1-alpha (Homo sapiens, UniProt O15164); experiment: Binding affinity to human TRIM24 (PHD, Bromo) (P790 to P977 residues) expressed in bacterial expression system by BROMOscan assay
[23] = molecular target: Bromodomain adjacent to zinc finger domain protein 2A (Homo sapiens, UniProt Q9UIF9); experiment: Binding affinity to human BAZ2A (M1792 to L1905 residues) expressed in bacterial expression system by BROMOscan assay
[24] = molecular target: Bromodomain-containing protein 3 (Homo sapiens, UniProt Q15059); experiment: Binding affinity to BRD3 BD1 to BD2 (P24 to A416 residues) (unknown origin)
[25] = Permeability in MDCK cells; assay type: ADME, cell-based, Canis lupus familiaris; conditions: dog, read-out: permeability
[26] = molecular target: Adenosine receptor A1 (Homo sapiens) (UniProt P30542); experiment: Displacement of [3H]-DPCPX from recombinant human adenosine A1 receptor expressed in CHO cells at 10 uM; assay type: cell-based
[27] = Half life in human at 1 mg, po; assay type: ADME; conditions: in vivo
Method in brief: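 Clinical PK in subjects with cancer after a single 1 mg oral dose, n = 3. Apparent clearance was reported as PO CLp/F in L/hr.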

[28] = molecular target: Bromodomain and PHD finger-containing protein 3 (Homo sapiens, UniProt Q9ULD4); experiment: Binding affinity to human BRPF3 (E588 to G701 residues) expressed in bacterial expression system by BROMOscan assay

Sequence of Bromodomain and WD repeat-containing protein 1 (Q9NSI6 whole entry, the tested form may be a part): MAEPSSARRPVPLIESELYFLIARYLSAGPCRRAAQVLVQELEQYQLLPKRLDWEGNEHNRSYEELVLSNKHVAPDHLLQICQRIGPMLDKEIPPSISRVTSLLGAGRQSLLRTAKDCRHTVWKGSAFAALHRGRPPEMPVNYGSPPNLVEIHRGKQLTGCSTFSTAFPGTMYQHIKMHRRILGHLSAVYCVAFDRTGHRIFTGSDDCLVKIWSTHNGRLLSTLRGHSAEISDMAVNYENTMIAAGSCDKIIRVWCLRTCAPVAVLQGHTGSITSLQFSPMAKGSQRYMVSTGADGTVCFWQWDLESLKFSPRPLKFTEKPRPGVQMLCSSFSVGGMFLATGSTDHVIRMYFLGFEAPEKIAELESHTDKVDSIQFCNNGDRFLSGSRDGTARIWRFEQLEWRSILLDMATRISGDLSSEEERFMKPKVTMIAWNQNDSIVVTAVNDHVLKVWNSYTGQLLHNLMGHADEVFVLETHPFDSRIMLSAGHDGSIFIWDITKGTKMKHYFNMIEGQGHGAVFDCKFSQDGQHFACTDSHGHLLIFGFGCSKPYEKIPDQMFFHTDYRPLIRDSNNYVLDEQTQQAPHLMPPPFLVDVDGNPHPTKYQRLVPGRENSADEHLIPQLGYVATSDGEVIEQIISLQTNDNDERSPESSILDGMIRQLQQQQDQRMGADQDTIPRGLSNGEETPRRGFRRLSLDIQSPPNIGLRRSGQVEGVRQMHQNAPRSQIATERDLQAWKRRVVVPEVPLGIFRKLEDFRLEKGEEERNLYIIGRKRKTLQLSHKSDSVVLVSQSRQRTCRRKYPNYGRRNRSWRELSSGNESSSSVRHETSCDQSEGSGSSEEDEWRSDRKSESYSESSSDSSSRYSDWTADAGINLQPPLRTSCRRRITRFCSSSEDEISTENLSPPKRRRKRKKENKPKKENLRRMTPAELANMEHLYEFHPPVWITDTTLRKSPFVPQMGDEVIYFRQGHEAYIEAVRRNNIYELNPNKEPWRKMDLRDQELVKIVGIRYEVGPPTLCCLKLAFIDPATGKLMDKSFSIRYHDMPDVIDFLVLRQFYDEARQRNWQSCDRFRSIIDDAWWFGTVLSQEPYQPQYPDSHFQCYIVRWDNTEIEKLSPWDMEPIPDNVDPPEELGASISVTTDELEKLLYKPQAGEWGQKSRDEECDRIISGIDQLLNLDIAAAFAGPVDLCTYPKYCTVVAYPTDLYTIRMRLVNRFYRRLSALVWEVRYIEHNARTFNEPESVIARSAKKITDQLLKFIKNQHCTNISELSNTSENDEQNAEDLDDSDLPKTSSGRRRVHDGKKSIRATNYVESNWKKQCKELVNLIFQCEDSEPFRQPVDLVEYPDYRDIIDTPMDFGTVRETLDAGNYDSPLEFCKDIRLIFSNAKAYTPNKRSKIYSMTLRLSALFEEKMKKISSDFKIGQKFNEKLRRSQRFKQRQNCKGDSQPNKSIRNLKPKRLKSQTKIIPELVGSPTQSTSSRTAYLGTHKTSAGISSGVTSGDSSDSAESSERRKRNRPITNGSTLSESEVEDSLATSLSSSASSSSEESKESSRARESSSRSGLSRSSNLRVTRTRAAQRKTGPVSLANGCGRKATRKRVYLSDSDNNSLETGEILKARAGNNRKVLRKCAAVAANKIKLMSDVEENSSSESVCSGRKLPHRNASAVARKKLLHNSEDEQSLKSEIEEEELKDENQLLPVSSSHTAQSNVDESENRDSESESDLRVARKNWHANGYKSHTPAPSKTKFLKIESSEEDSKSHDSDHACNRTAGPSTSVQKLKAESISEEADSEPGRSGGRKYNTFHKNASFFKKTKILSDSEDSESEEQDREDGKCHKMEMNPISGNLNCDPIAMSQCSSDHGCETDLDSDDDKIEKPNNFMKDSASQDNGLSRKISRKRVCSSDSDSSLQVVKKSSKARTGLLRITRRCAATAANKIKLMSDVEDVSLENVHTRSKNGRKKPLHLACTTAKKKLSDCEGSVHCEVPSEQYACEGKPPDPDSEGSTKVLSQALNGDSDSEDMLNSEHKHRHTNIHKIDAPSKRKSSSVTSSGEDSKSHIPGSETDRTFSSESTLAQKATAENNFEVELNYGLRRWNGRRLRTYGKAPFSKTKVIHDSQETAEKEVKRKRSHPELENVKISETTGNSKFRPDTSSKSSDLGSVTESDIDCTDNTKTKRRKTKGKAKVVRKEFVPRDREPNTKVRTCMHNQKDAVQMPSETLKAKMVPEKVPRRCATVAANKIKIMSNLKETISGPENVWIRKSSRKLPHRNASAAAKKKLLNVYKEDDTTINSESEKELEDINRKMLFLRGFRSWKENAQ
Sequence of Transcription initiation factor TFIID subunit 1-like (Q8IZX4 whole entry, the tested form may be a part): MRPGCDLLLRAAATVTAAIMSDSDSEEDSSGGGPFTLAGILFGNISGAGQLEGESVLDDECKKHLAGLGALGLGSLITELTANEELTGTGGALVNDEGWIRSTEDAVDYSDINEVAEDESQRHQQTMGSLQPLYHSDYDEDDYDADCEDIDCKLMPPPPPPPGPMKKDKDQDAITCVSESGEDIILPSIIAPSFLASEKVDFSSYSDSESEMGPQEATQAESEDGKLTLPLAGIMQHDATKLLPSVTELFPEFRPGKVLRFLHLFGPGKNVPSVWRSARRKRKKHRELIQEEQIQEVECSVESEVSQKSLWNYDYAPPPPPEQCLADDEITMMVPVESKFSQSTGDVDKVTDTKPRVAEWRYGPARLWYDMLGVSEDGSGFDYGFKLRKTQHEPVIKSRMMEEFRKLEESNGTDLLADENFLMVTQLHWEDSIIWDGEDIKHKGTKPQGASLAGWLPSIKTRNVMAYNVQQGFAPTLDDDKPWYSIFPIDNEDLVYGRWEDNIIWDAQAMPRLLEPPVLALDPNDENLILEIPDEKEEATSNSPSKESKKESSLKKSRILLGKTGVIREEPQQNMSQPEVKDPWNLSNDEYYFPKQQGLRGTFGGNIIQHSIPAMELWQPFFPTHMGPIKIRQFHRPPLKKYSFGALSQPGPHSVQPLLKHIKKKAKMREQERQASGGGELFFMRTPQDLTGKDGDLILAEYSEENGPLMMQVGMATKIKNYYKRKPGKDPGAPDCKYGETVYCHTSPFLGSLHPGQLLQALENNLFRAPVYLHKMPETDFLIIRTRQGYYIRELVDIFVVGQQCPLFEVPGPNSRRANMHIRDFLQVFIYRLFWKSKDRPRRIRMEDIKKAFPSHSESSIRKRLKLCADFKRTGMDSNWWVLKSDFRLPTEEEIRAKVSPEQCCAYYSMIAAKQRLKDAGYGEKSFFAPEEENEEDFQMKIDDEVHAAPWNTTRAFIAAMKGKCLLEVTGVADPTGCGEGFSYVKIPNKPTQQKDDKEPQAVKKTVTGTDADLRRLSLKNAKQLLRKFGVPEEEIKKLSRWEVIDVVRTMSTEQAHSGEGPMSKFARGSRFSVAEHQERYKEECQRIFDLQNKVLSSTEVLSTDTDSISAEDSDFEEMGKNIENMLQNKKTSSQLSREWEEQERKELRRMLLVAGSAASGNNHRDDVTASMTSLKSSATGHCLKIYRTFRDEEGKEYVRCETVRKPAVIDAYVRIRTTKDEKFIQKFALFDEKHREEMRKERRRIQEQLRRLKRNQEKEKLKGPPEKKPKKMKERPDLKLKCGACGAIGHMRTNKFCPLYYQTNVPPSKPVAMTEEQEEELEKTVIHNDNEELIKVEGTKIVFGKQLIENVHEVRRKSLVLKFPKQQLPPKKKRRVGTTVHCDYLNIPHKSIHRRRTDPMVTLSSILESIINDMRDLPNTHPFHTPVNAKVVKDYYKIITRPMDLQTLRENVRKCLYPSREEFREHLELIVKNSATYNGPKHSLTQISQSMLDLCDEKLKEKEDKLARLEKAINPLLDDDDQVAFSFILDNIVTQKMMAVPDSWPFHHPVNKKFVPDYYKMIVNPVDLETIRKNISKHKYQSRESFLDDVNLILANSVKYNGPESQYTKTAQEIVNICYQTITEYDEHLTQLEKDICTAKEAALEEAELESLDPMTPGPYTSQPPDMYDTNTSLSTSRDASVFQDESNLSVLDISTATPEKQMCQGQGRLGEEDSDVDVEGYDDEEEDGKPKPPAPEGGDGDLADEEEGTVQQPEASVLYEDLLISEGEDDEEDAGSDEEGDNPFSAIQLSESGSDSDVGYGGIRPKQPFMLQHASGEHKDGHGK
Sequence of Adenosine receptor A1 (Homo sapiens) (P30542 whole entry): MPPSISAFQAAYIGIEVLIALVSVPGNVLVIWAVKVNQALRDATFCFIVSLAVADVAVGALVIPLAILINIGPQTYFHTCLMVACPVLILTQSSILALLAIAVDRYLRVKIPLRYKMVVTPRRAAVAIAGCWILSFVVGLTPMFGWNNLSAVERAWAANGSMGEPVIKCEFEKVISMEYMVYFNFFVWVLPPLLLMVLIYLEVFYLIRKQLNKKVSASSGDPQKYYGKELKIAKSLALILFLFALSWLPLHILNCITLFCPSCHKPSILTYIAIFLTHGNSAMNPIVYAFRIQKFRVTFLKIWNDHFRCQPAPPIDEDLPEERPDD
Sequence of Adenosine receptor A2a (Homo sapiens) (P29274 whole entry, looked up): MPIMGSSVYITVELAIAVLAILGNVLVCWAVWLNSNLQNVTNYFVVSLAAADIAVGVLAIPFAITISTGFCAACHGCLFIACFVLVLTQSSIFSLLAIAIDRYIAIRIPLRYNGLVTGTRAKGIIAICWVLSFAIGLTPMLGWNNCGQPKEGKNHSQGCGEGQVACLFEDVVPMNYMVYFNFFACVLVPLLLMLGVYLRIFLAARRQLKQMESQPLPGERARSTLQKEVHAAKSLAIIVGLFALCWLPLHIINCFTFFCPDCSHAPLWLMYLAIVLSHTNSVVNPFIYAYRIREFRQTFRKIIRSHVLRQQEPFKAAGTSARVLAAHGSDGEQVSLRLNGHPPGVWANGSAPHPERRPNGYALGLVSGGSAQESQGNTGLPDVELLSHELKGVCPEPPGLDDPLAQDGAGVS
Sequence of Translocator protein (P30536 whole entry): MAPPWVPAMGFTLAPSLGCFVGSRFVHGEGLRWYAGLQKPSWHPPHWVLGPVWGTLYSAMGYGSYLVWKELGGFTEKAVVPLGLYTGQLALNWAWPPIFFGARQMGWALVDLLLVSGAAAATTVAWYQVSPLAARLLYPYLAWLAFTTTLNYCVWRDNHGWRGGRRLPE

Compound: CCS(=O)(=O)Nc1ccc(Oc2ccc(F)cc2F)c(-c2cn(C)c(=O)c3[nH]ccc23)c1 [MIVEBRESIB]
- EC50 [1]: 20 nM
- Drug excretion (Rattus norvegicus): 76 %ID
- CLint scaled at 10 µM [2]: 66.7 mL/min/kg
- CLint scaled [3]: 138 mL/min/kg
- inhibition [4]: 86%
- bioavailability [5]: 41%
- CLint scaled at 10 µM [6]: < 25 mL/min/kg
- fAUC (Mus musculus [7]): 0.63 µM·h
- Kd [8]: > 1000 nM
- Ki [9]: 1.5 nM
- Kd [10]: < 10 nM
- Kd [11]: 87 nM
- inhibition [12]: 87%
- inhibition (Mus musculus [13]): Dose-dependent effect
- EC50 (MX1): 13 nM
- Cp (Mus musculus [14]): 0.03 to 0.1 µM
- Kd (Protein polybromo-1): > 1000 nM
- Kd [15]: > 1000 nM
- clearance [16]: 2.33 mL/min/kg
- IC50 (Translocator protein): 800 nM
- CLint scaled [17]: 35 mL/min/kg
- bioavailability [18]: 33%
- CLint scaled [19]: 14.5 mL/min/kg
- fraction unbound at 4 h, 1 µM [20]: 0.02
- CL free (Liver): < 48.3 mL/min/kg
- half-life [21]: 2.7 h
- Kd [22]: > 1000 nM
- Kd [23]: > 1000 nM
- Ki [24]: 12.2 nM
- Papp [25]: 29 ×10⁻⁶ cm/s
- inhibition [26]: 97%
- half-life [27]: 25.1 h
- Kd [28]: > 1000 nM
